Among the data in ChEMBL document CHEMBL1147707, “Novel substituted naphthalen-1-yl-methanone derivatives as anti-hyperglycemic agents” (Bioorg Med Chem Lett, 2006) are Activity and IC50 values, retold here.

The test system of test [1] is Rattus norvegicus. Description: Antihyperglycemic activity in sucrose charged streptozotocin-induced beta cell damaged diabetic Sprague-Dawley rat at 100 mg/kg. The format is functional. In outline:
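Overnight-fasted male rats got streptozotocin at 60 mg/kg i.p., freshly dissolved in 100 mM citrate buffer pH 4.5. Those with glucose 150–250 mg/dl at 48 h were grouped. Each rat was given sucrose at 2.5 g/kg after test-sample treatment. Glucose was measured at 30, 60, 90, 120, 180, 240 and 300 min and 24 h after dosing, with food withheld.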

Test [2] concerns Rattus norvegicus. Description: Antihyperglycemic activity in sucrose-loaded Sprague-Dawley rat at 100 mg/kg. The format is functional. In outline:
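Male rats (169 ± 20 g) fasted 16 h; those with glucose 60–80 mg/dl, in groups of five to six, received compound orally as a 1.0% gum acacia suspension at 100 mg/kg, and controls got vehicle alone. Sucrose (10.0 g/kg, oral) followed 30 min later. Glucose was read at 30, 60, 90 and 120 min, and % fall was taken from AUC versus control (active if p < 0.05).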

The target in a further test is Glucagon receptor (Homo sapiens, UniProt P47871). Description: Inhibition of [125I]glucagon binding to glucagon receptor.
Glucagon receptor, sequence (P47871 whole entry): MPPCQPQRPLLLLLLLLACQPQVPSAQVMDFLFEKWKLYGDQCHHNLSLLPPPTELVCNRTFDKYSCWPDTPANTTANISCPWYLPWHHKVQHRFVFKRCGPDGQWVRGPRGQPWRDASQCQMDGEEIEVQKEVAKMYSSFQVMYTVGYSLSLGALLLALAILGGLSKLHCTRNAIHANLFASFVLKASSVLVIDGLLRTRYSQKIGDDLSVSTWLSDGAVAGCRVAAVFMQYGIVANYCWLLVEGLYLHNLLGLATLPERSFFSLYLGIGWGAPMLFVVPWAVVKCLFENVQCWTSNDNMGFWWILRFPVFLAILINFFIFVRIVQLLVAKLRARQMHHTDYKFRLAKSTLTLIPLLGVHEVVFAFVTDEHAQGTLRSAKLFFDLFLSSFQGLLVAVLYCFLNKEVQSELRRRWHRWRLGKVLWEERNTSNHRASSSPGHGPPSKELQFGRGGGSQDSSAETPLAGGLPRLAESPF

Consider `COc1ccc(Cl)cc1C(=O)NCCc1ccc(S(=O)(=O)NC(=O)NC2CCCCC2)cc1` [GLYBURIDE], for which the Activity is 29% in the test on Rattus norvegicus [1] and 33.7% in the test with Rattus norvegicus [2].

As for `COc1ccc(NCCCOc2ccc(C(=O)c3cccc4ccccc34)cc2)cc1`, the figures for the Activity in the test on Rattus norvegicus [1] and in the test with Rattus norvegicus [2] were 12.6% and 16.17%, respectively. For the same compound, on Glucagon receptor, the IC50 (as a rule, the concentration that inhibits the measured activity by half) came to 35 µM.

`O=C(c1ccc(OCCNCc2ccccc2)cc1)c1cccc2ccccc12`: the Activity in the test on Rattus norvegicus [1] came to 5.6%; in the test on Rattus norvegicus [2], 14.9%.

Consider `O=C(c1ccc(OCCCN2CCCCC2)cc1)c1cccc2ccccc12`, for which the Activity came out at 6.8% in the test with Rattus norvegicus [1] and 7.16% in the test with Rattus norvegicus [2].

Regarding `O=C(c1ccc(OCCNC2CCCCC2)cc1)c1cccc2ccccc12`, the Activity in the test with Rattus norvegicus [2] was 7.16%.

In the test on Rattus norvegicus [2], `O=C(c1ccc(OCCCNC2CCCCC2)cc1)c1cccc2ccccc12` displayed an Activity of 11.16%.

`CN(C)C(=N)NC(=N)N` [METFORMIN] had an Activity in the test on Rattus norvegicus [2] of 12.9%.

`O=C(c1ccc(OCCN2CCCCC2)cc1)c1cccc2ccccc12`: the results for the Activity with Rattus norvegicus [1] and with Rattus norvegicus [2] were 11.3% and 15.4%, respectively.

Take `O=C(c1ccc(OCCCNCc2ccccc2)cc1)c1cccc2ccccc12`: the Activity worked out at 7.5% in the test with Rattus norvegicus [1] and 8.06% in the test on Rattus norvegicus [2].

The compound `CCN(CC)CCOc1ccc(C(=O)c2cccc3ccccc23)cc1` showed an Activity in the test with Rattus norvegicus [2] of 7.21%.

`O=C(c1ccc(OCCCCl)cc1)c1cccc2ccccc12`: the results for the Activity with Rattus norvegicus [1] and in the test on Rattus norvegicus [2] were 8.5% and 22%, respectively.

In the test with Rattus norvegicus [2], `O=C(c1ccc(OCCCl)cc1)c1cccc2ccccc12` came in with an Activity of 24%.

Take `O=C(c1ccc(OCCCN2CCCC2)cc1)c1cccc2ccccc12`: the results for the Activity in the test with Rattus norvegicus [1] and in the test on Rattus norvegicus [2] were 27% and 28.8%, respectively. For the same compound, the IC50 on Glucagon receptor was 17 µM.

`Cc1ccc(S(=O)(=O)NC(=O)NN2CC3CCCC3C2)cc1` (stereo not given) [GLICLAZIDE]: the results for the Activity with Rattus norvegicus [1] and with Rattus norvegicus [2] were 27.7% and 40.4%, respectively.

Take `COc1ccc(NCCOc2ccc(C(=O)c3cccc4ccccc34)cc2)cc1`: the Activity in the test on Rattus norvegicus [1] is given as 9.2%; in the test on Rattus norvegicus [2] it was 9.71%.

As to `O=C(c1ccc(OCCN2CCCC2)cc1)c1cccc2ccccc12`, the Activity in the test on Rattus norvegicus [1] is on record as 17%; in the test on Rattus norvegicus [2], 17.2%. Moreover, at Glucagon receptor, the IC50 came out at 55 µM.
